Beta apoptosis: beta cell apoptosis inhibition; INS-1E cytokine-induced death, ATP luminescence, 48 h; percent of positive-control rescue, neutral wells zero; protection from apoptosis, % (test concentration not listed); 300,000 tested, 0.8% active; AID 435005;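 active = Every replicate reaches about 75%, or at least half do and their mean reaches it too, limit read from the data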;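 also: 0% = cytokine-treated negative control wells and 100% = positive control rescue; higher means more ATP so stronger rescue from cytokine killing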
NALP3 yeast inh: NALP3 inhibition in yeast | Yeast reconstituted NLRP3/ASC/caspase-1, beta-gal luminescence, 24 h | inhibition, % at 10 µM | 330,000 tested, 0.39% active | AID 2825;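 active = inhibition of 50% or more; inactive = inhibition below 50%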;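 also: plate controls were induced DMSO wells for no effect and uninduced yeast grown without galactose for full effect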
CSC inhib: blocks cancer stem cells | cancer stem cell-like cells viability, luminescence | inhibition, % at 7.5 µM | 300,000 tested, 1.1% active; in the data active = inhibition above about 75%; tested in HMLE shEcad cells
Calb FLC: affects C. albicans growth with fluconazole | C. albicans CaCi-2 (fluconazole-resistant clinical isolate) + fluconazole, Alamar Blue growth, 48 h | AID 1979 | growth inhibition, % (concentration not given with the values) | 300,000 tested, 0.57% active;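 active = growth inhibition above about 58% in most replicates, limit read from the data, passing the limit was not always enough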;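 also: all wells also contain fluconazole at 8 µg/ml as a sub-toxic cotreatment; 0% = median of DMSO wells and 100% = median of geldanamycin control wells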
Mdm2-MdmX inh: disrupts the human Mdm2-MdmX interaction; SaOS-2 split-luciferase Mdm2/MdmX complementation, luminescence; inhibition, % at 8 µM; 330,000 tested, 3% active; AID 485346;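 active = inhibition of at least 50% at 8 µM in the primary screen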
T cruzi repl: T. cruzi replication inhibition | T. cruzi beta-gal in NIH3T3, luminescence, 90 h | inhibition, % (test concentration not listed) | 300,000 tested, 1.4% active | AID 1885;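 active = mean inhibition across valid replicates above about 55%, limit read from the data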;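 also: signal also drops with host cell toxicity which is not excluded here; 0% = plate median of DMSO wells and 100% = zero luminescence signal; higher percent means less beta-gal luminescence so fewer parasites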
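Read-out: Parasite load inhibition, % | Test system: Mouse NIH/3T3 fibroblasts infected with β-gal-expressing T. cruzi Tulahuen C4 | Amount: 5,000 cells/well | Medium: DMEM, 2% fetal bovine serum | Signal: GalScreen β-gal luminescence, detergent lysis, 60 min | Timing: 3 h attach, ≥90 h co-culture | Also added: Tulahuen C4 trypomastigotes, 5000/well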
Mdm2-MdmX conf: confirmation of human Mdm2/MdmX interaction inhibitors | shares compounds with Mdm2-MdmX inh | Mdm2-MdmX binding, luminescent assay | 10,000 tested, 55% active | inhibition, % at 8 µM; in the data active = inhibition above about 40%
FLuc counter: full-length luciferase inhibition in Mdm2/MdmX counter-screen; shares compounds with Mdm2-MdmX inh; SaOS-2 full-length luciferase counterscreen, luminescence; inhibition, % at 8 µM; 6,200 tested, 77% active;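 active = mean inhibition at 8 µM reaching about 37%, which flags the compound as non-specific, limit read from the data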;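 also: p53-null SaOS-2 cells with luciferase driven by a doxycycline-inducible promoter; compound on cells about two nights before reading with doxycycline added after day one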
* hit, by the source's call; ? = inconclusive; . = not tested or not shown. Most compounds without a hit are left out; they make up all but 5.3% or so of the library.

SMILES | Beta apoptosis | NALP3 yeast inh | CSC inhib | Calb FLC | Mdm2-MdmX inh | T cruzi repl | Mdm2-MdmX conf | FLuc counter
Cc1cc(C)n(C(=O)/C(C#N)=N/Nc2cc(Cl)cc(Cl)c2)n1 | 26.7 | 7.6 | 1.3 | -48.7 | 89.4* | 42.2 | 87.7* | 50.7*
CN1CCC(=O)N([C@H](CSc2ccc(Br)cc2)c2ccccc2)CC1 | 1.0 | 9.0 | 1.7 | -7.6 | -35.2 | -4.9 | . | .
CC1(C)CC(=O)C=C(c2cccc(Br)c2)C1 | -0.9 | 15.2 | -28.2 | . | 9.9 | . | . | .
Cc1csc2c(N3CCCCC3)ncnc12 | -2.8 | 27.8 | -13.8 | 11.8 | 3.0 | -10.0 | . | .
Cc1ccc(NC(=O)C(=Cc2ccc(C(=O)O)cc2)C(=O)Nc2ccc(C)cc2C)c(C)c1 | 71.4 | 23.5 | 159.1* | 9.4 | 100.4* | -0.4 | 99.0* | 51.8*
COc1ccccc1NC(=O)CCN1C(=O)C2CC=C(Cl)CC2C1=O (centres undefined) | 2.2 | 12.2 | -8.5 | -4.3 | 29.5 | 4.2 | . | .
CCn1c(Oc2ccccc2C)nc2c1c(=O)n(C)c(=O)n2C | . | 16.8 | . | -0.4 | 56.8* | 7.5 | 41.8* | 42.9*
COCC(=O)Nc1nc2ccc(S(C)(=O)=O)cc2s1 | -5.1 | -10.8 | -24.7 | -26.1 | 13.2 | -3.8 | . | .
Cc1cc(NS(=O)(=O)c2ccc(NC(=O)C(C)Oc3ccc(Cl)cc3)cc2)no1 (centres undefined) | -9.6 | 4.1 | -12.8 | 3.2 | -16.6 | -9.7 | . | .
Cc1ccc2[nH]c(=O)c(C(c3nnnn3CC3CCCO3)N3CCc4ccccc4C3)cc2c1 (centres undefined) | -0.2 | 2.2 | -1.4 | ? | 20.4 | -2.8 | . | .
C=C1CCc2c([nH]c3ccc(OCC(C)C)cc23)C1=O | 139.4* | 7.4 | 86.7* | 3.9 | 97.9* | 47.6 | 31.8 | .
Cn1c(CN2CCOCC2)nnc1SCC(=O)Nc1ccc([N+](=O)[O-])cc1O | 1.7 | 13.0 | 7.2 | 16.3 | 1.3 | -32.6 | . | .
COc1cc(F)cc(-c2ccc3c(c2)c(-c2cccs2)c(-c2cc(OC)cc(OC)c2)n3C)c1 | 1.0 | -3.5 | ? | . | 54.2* | . | 54.6* | 56.8*
CCOc1ccc(NC(=O)CNC(=O)c2cccs2)cc1 | -3.8 | -15.3 | -2.3 | -6.0 | -12.3 | 16.0 | . | .
COc1ccc(-n2cc(-c3ccccc3)c3c(N4CCOCC4)ncnc32)cc1 | 8.9 | 9.7 | 102.4* | -8.5 | 74.0* | 35.9 | 61.9* | 79.9*
COc1cc(C2C(C#N)=C(N)Oc3cc(N)ccc32)cc(OC)c1OC (centres undefined) | 20.2 | 15.2 | . | . | 87.9* | . | 66.1* | 67.6*
COc1cc(/C=N/N=C(N)N)ccc1OCc1ccccc1Cl | 20.4 | 13.3 | 62.7 | 20.7 | 100.0* | 55.4* | 39.0 | 73.8*
COC(=O)C1=C(C)Nc2nc3ccccc3n2C1c1cc(OC)c(OC)c(OC)c1 (centres undefined) | -0.4 | 3.0 | 0.1 | 3.4 | 51.6* | 11.7 | 45.5* | 95.8*
Cn1cnnc1Sc1ccc(/C=C/C(=O)c2ccc(O)cc2)cc1[N+](=O)[O-] | -15.9 | 4.9 | 71.0 | 22.2 | 50.5* | -30.7 | 38.5 | 53.4*
NC1=NC[C@H](c2ccccc2)N1CCc1cc(C(F)(F)F)cc(C(F)(F)F)c1 | 36.3 | 6.3 | 38.8 | -14.6 | 80.1* | 39.6 | 68.0* | 57.3*
C[N+](C)(C)CCOC(N)=O | -3.2 | 3.8 | -4.7 | . | 18.2 | . | . | .
C=CCc1cc(/C=C2/NC(=O)NC2=O)cc(OCC)c1O | 5.3 | 11.5 | -0.7 | -2.4 | 31.8 | -17.5 | . | .
COc1ccc(N2CCN(S(=O)(=O)c3cc(-c4cc(C)no4)ccc3C(C)C)CC2)cc1 | -0.4 | 2.0 | 12.2 | 6.7 | 50.6* | -19.4 | 36.6 | .
CCn1cc(C(=O)NCc2cccc(F)c2)c(=O)c2cc(F)c(N3CCN(C(=O)c4ccco4)CC3)cc21 | 24.7 | 15.6 | 16.8 | -5.4 | 45.0 | 39.5 | . | .
CCCCC(=O)Nc1ccc2c3c(cccc13)C(=O)N2CC | -5.2 | 10.3 | 3.8 | 19.7 | 55.1* | -1.5 | 36.8 | 59.3*
SMILES | Beta apoptosis | NALP3 yeast inh | CSC inhib | Calb FLC | Mdm2-MdmX inh | T cruzi repl | Mdm2-MdmX conf | FLuc counter
CC(=O)Oc1ccc(CC(C(=O)O)N2C(=O)c3ccccc3C2=O)cc1 (centres undefined) | -4.7 | -0.2 | -1.6 | -2.4 | 11.6 | -10.5 | . | .
CC[C@@]1(O)C(=O)OCc2c1cc1n(c2=O)Cc2cc3c(N)cccc3nc2-1 | 98.4* | 1.6 | 56.4 | 14.4 | 100.3* | 44.9 | 95.8* | 52.8*
Oc1ccc(Cl)cc1-c1cc(-c2cccc(Br)c2)n[nH]1 | 18.2 | 1.5 | 90.3* | -7.1 | 61.5* | -13.2 | 32.8 | .
COc1ccccc1CNC(=O)c1ccc(Br)o1 | -8.8 | 0.7 | -5.3 | -6.6 | 7.9 | -1.4 | . | .
COC(=O)C1C(c2ccccc2)C=CC(c2ccccc2)C1C(=O)O (centres undefined) | 1.0 | -2.3 | -1.5 | -1.6 | -28.9 | -2.1 | . | .
CC1(C)Cc2c(sc(NC(=O)c3ccc(C(=O)c4ccccc4)cc3)c2C#N)C(C)(C)N1 | -1.0 | 15.7 | -6.4 | -0.5 | 51.6* | 6.4 | 35.4 | 95.2*
Cc1ccc(-c2nc(C3CCN(S(=O)(=O)c4ccc(C(F)(F)F)cc4)CC3)no2)cc1 | -0.7 | 18.3 | 9.3 | 3.1 | 55.8* | 13.2 | 2.6 | .
Cc1ccc(NC(=O)C2=C(c3ccccc3)S(=O)(=O)CCS2(=O)=O)cc1 | ? | 9.4 | 78.7* | 16.9 | 95.2* | 58.0* | 94.8* | 52.4*
COc1cccc(NC(=S)NCCC(c2ccccc2)c2ccccc2)c1 | 1.6 | 20.8 | 17.3 | -11.8 | 27.8 | 19.6 | . | .
Cc1cc(C(=O)CN2C(=O)C(=O)N(Cc3ccccc3)C2=O)c(C)n1-c1ccccc1F | 3.7 | 9.5 | 60.4 | 13.5 | 51.7* | -19.7 | 51.4* | 50.7*
CCC(=O)Nc1cccc(C2=NOC3(C2)C[C@@H](C(N)=O)N(C(=O)COc2ccc(Cl)cc2)C3)c1 (some centres undefined) | 0.1 | 8.2 | -4.9 | 8.0 | 21.9 | -1.4 | . | .
C[C@H](CO)N1C[C@H](C)[C@@H](CN(C)S(=O)(=O)c2ccc(F)cc2)Oc2ccc(NC(=O)Nc3ccc4c(c3)OCO4)cc2C1=O | . | 0.3 | . | . | 19.3 | . | . | .
CCn1cc(CCC(=O)NCCc2ccccc2)c2ccccc21 | -6.9 | 20.7 | -0.9 | -14.0 | 12.8 | 9.4 | . | .
COc1ccc([C@@]2(C(C)C)ON(c3ccccc3C(F)(F)F)C2=O)cc1 | 6.8 | 22.3 | 60.1 | . | 79.8* | . | 56.2* | 44.8*
O=C(NNc1c2ccccc2nc2ccccc12)c1ccc(Cl)cc1 | 34.3 | 21.1 | 13.5 | 34.6 | 86.9* | -1.6 | 67.5* | 43.0*
